Experimental data as given in ChEMBL document CHEMBL1136956, “Identification of 2-aminobenzimidazoles as potent melanin-concentrating hormone 1-receptor (MCH1R) antagonists” (Bioorg Med Chem Lett, 2009).

Legend:
[1] = target: T1, Melanin-concentrating hormone receptor 1 (Homo sapiens, UniProt Q99705); test: Displacement of [125I]MCH from human MCH1 receptor expressed in CHO-K1 cells by scintillation counting; format: cell-based
Method in brief: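 Membranes of CHO-K1 cells stably expressing human MCH1R incubated with [125I]-MCH and compound in 50 mM Tris, 10 mM MgCl2, 2 mM EDTA, bacitracin, 0.2% BSA, pH 7.4, 2 h at room temperature. Bound label collected by filtration onto GF/C filters and counted by scintillation. Non-specific binding defined with 1 µM unlabeled MCH. IC50 reported as mean of at least two experiments.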

[2] = target: T1, Melanin-concentrating hormone receptor 1; test: Antagonist activity at human MCH1 receptor expressed in CHO-K1 cells assessed as inhibition of MCH-induced intracellular calcium mobilization by FLIPR assay; format: functional, cell-based
Method in brief: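 CHO-K1 cells stably expressing human MCH1R, seeded at 3.0 × 10^4 per well and grown 24 h in DMEM/10% FBS with G418. Cells loaded with Fluo-4 AM plus 2.5 mM probenecid for 1 h at 37 °C, then washed into HBSS/20 mM Hepes/0.5% BSA/2.5 mM probenecid, pH 7.4. Compound added 5 min before MCH; Ca2+ mobilization read on FLIPR. IC50 is mean of ≥2 experiments.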

[3] = Intrinsic clearance in rat hepatocytes; format: ADME, cell-based, Liver, Hepatocyte
[4] = Plasma concentration in rat at 30 mg/kg, po after 2 hrs; format: ADME, organism-based; set-up: dose 30 mg/kg, route oral
Method in brief: (§1)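 Rats given 30 mg/kg PO; plasma and brain levels determined 2 h post-dose, with brain/plasma ratio taken from these. Mean values, n = 3.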

Brain = test: Drug level in rat brain at 30 mg/kg, po after 2 hrs; format: ADME, organism-based; set-up: dose 30 mg/kg, route oral; details: in vivo; method in brief: as §1
[5] = Ratio of drug level from brain to plasma in rat at 30 mg/kg, po after 2 hrs; format: ADME, organism-based; set-up: dose 30 mg/kg, route oral; details: brain and plasma, read-out: BPR; method in brief: as §1
Rattus norvegicus [6] = test: Antiobese activity in high fat fed Sprague-Dawley rat assessed as suppression of […] food intake at 10 mg/kg, po; format: functional
Method in brief: (§2)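 Male SD rats with a 26-gauge guide cannula in the third ventricle, used after ≥1 week recovery. Rats fed high-fat diet ~3 h, then given compound (10 or 30 mg/kg) or vehicle orally. 1 h later MCH (5 µg/head in artificial CSF) was injected ICV, 1 h before dark onset. Food intake measured over 2 h; 15–20 rats per group, versus vehicle/MCH group.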

Rattus norvegicus [7] = test: Antiobese activity in high fat fed Sprague-Dawley rat assessed as suppression of […] food intake at 30 mg/kg, po; format: functional; method in brief: as §2
[8] = Clearance in rat at 1 mg/kg, iv and 3 mg/kg, po; format: ADME, organism-based; details: in vivo
Method in brief: (§3)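 Rats dosed at 1 mg/kg IV and 3 mg/kg PO. Clearance, volume of distribution, half-life and oral bioavailability derived from these dosings; mean values, n = 3.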

[9] = Oral bioavailability in rat at 3 mg/kg; format: ADME, organism-based; details: in vivo; method in brief: as §3
[10] = Volume of distribution in rat at 1 mg/kg, iv and 3 mg/kg, po; format: ADME, organism-based; details: in vivo; method in brief: as §3
[11] = Half life in rat at 1 mg/kg, iv and 3 mg/kg, po; format: ADME, organism-based; details: in vivo; method in brief: as §3

T1 sequence (Q99705 whole entry): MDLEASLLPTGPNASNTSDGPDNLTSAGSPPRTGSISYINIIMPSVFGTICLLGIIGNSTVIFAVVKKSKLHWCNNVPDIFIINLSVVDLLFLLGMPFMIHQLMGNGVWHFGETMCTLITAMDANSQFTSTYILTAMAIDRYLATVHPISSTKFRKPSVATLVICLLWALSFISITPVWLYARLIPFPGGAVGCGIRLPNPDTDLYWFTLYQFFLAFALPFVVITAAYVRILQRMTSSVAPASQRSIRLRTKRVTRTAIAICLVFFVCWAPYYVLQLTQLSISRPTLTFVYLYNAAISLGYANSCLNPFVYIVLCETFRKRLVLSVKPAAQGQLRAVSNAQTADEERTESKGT

Row | Compound | IC50 [1] [nM] | other results
1 | CC(C)N(C)c1nc2ccc(NC(=O)CCc3ccc(C(F)(F)F)cc3)cc2[nH]1 | 5.9 | IC50 [2]: 21 nM; CLint scaled [3]: 32 mL/min/kg
2 | CN1CCC(N(C)c2nc3ccc(NC(=O)CCc4ccc(C(F)(F)F)cc4)cc3[nH]2)CC1 | 23 | 
3 | CC(C)N(C)c1nc2ccc(NC(=O)c3ccc(-c4ccc(C(F)(F)F)cn4)cc3)cc2[nH]1 | 3.1 | CLint scaled [3]: 16 mL/min/kg
4 | CC(C)N(C)c1nc2ccc(NC(=O)c3ccc(-c4ccc(F)cc4)nc3)cc2[nH]1 | 5.5 | CLint scaled [3]: 8 mL/min/kg
5 | CC(C)N(C)c1nc2ccc(NC(=O)CCc3ccc(C(F)(F)F)cc3)cc2s1 | > 750 | 
6 | CC(C)N(C)c1nc2ccc(NC(=O)c3ccc(-c4ccccc4)nc3)cc2[nH]1 | 8.8 | CLint scaled [3]: 12 mL/min/kg
7 | CN(c1nc2ccc(NC(=O)CCc3ccc(C(F)(F)F)cc3)cc2[nH]1)C1CC1 | 24 | 
8 | CCN(C)c1nc2ccc(NC(=O)CCc3ccc(C(F)(F)F)cc3)cc2[nH]1 | 19 | 
9 | CC(C)N(C)c1nc2ccc(NC(=O)c3ncc(-c4ccc(F)cc4)cn3)cc2[nH]1 | 15 | CLint scaled [3]: 9 mL/min/kg
10 | CN(c1nc2ccc(NC(=O)CCc3ccc(C(F)(F)F)cc3)cc2[nH]1)C1CCOC1 (centres undefined) | 27 | 
11 | CC(C)N(C)c1ccc2nc(NC(=O)CCc3ccc(C(F)(F)F)cc3)ccc2n1 | 375 | 
12 | CC(=O)N1CCC(N(C)c2nc3ccc(NC(=O)CCc4ccc(C(F)(F)F)cc4)cc3[nH]2)C1 (centres undefined) | 30 | 
13 | CC(C)N(C)c1nc2ccc(NC(=O)CCc3ccc(C(F)(F)F)cn3)cc2[nH]1 | 41 | 
14 | CC(C)N(C)c1nc2ccc(NC(=O)c3cncc(-c4ccc(F)cc4)c3)cc2[nH]1 | 900 | 
15 | CC(C)N(C)c1ccc2cc(NC(=O)CCc3ccc(C(F)(F)F)cc3)cnc2n1 | 365 | 

Continued by falling IC50 [1], values first:

Row | IC50 [1] [nM] | Compound | other results
16 | 428 | O=C(CCc1ccc(C(F)(F)F)cc1)Nc1ccc2nc(N3CCOCC3)[nH]c2c1 | 
17 | 135 | CCN(c1nc2ccc(NC(=O)CCc3ccc(C(F)(F)F)cc3)cc2[nH]1)C1CCCCC1 | 
18 | 12 | CN(C)c1nc2ccc(NC(=O)CCc3ccc(C(F)(F)F)cc3)cc2[nH]1 | 
19 | 6.7 | CN(c1nc2ccc(NC(=O)CCc3ccc(C(F)(F)F)cc3)cc2[nH]1)C1CCCCC1 | IC50 [2]: 27 nM
20 | 4 | CN(c1nc2ccc(NC(=O)CCc3ccc(C(F)(F)F)cc3)cc2[nH]1)C1CCCC1 | IC50 [2]: 22 nM
21 | 2.7 | CC(C)N(C)c1nc2ccc(NC(=O)c3cnc(-c4ccc(F)cc4)cn3)cc2[nH]1 | concentration at 2 h [4]: 3.9 µM; Drug uptake (Brain): 1.4 nmol/g; Kp at 2 h [5]: 0.36; Activity (Rattus norvegicus [6]): 32%; Activity (Rattus norvegicus [7]): 72%; clearance [8]: 11 mL/min/kg; bioavailability [9]: 35%; CLint scaled [3]: 10 mL/min/kg; Vd [10]: 1.2 L/kg; half-life [11]: 138 min
